The source made the active and inactive calls. The calls are words filed in the database; no cut-off is given here.
How the values were obtained:
[1] = target: T1, Epidermal growth factor receptor (Homo sapiens, UniProt P00533); experiment: Inhibition of recombinant human GST-tagged wild type EGFR ( 668 to 1210 residues) cytoplasmic domain expressed in baculovirus expression system preincubated for 20 mins followed by addition of [33P]-ATP measured after 2 hrs by filter-binding method; conditions: read-out: IC50
[2] = Drug metabolism in human liver microsomes assessed as parent compound remaining at 100 uM after 4 hrs in presence of NADPH regenerating system by LC-MS analysis; format: ADME, microsome; conditions: read-out: Stability
[3] = target: Epidermal growth factor receptor (Homo sapiens, UniProt P00533, L858R); experiment: Binding affinity to human EGFR L858R mutant (669 to 1011 residues) expressed in bacterial system incubated for 1 hr
How it was run: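 Competition binding: compound's ability to displace an immobilized, active-site-directed ligand from the kinase, reported as Kd. Compound and kinase were combined and equilibrated 1 h without dilution before read-out.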

[4] = target: Epidermal growth factor receptor (Homo sapiens, UniProt P00533, L858R/T790M); experiment: Binding affinity to human EGFR L858R/T790M double mutant (669 to 1011 residues) expressed in mammalian system preincubated for 1 hr followed by 30 fold dilution measured after 5 hrs
How it was run: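 Competition binding against an immobilized active-site-directed ligand; Kd read out. Compound and kinase combined and equilibrated 1 h, then diluted 30-fold in reaction buffer and equilibrated a further 5 h (study arm B).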

Homo sapiens [5] = species: Homo sapiens; experiment: (§1) Inhibition of recombinant human N-terminally GST-His6 tagged EGFR 746-750 deletion mutant (M672 to A1210 residues) C-terminal fragment harboring 3C cleavage site expressed in Baculovirus infected Sf9 cells assessed as residual activity at 1 uM in presence of [33-gamma]-ATP after 60 mins by scintillation counting method relative to control
Homo sapiens [6] = species: Homo sapiens; experiment: as §1, with “del 747-749/A750P” for “746-750 deletion”, “(H672” for “(M672”
Homo sapiens [7] = species: Homo sapiens; experiment: as §1, with “del 752-759” for “746-750 deletion”, “(H672” for “(M672”
[8] = test system: Epidermal growth factor receptor (Homo sapiens), P00533 [G719C]; experiment: as §1, with “G719C” for “746-750 deletion”, “(H672” for “(M672”
[9] = test system: Epidermal growth factor receptor (Homo sapiens), P00533 [L861Q]; experiment: as §1, with “L861Q” for “746-750 deletion”, “(H672” for “(M672”
[10] = target: Receptor tyrosine-protein kinase erbB-2 (Homo sapiens) (UniProt P04626); experiment: as §1, with “recombinant wild-type” for “recombinant”, “ERBB2 (Q679” for “EGFR 746-750 deletion mutant (M672”, “V1255” for “A1210”, “thrombin” for “3C”
[11] = target: Receptor tyrosine-protein kinase erbB-4 (Homo sapiens) (UniProt Q15303); experiment: as §1, with “ERBB4 (R676” for “EGFR 746-750 deletion mutant (M672”, “V1307” for “A1210”, “thrombin” for “3C”
Receptor tyrosine-protein kinase erbB-4 (Homo sapiens), sequence (Q15303 whole entry): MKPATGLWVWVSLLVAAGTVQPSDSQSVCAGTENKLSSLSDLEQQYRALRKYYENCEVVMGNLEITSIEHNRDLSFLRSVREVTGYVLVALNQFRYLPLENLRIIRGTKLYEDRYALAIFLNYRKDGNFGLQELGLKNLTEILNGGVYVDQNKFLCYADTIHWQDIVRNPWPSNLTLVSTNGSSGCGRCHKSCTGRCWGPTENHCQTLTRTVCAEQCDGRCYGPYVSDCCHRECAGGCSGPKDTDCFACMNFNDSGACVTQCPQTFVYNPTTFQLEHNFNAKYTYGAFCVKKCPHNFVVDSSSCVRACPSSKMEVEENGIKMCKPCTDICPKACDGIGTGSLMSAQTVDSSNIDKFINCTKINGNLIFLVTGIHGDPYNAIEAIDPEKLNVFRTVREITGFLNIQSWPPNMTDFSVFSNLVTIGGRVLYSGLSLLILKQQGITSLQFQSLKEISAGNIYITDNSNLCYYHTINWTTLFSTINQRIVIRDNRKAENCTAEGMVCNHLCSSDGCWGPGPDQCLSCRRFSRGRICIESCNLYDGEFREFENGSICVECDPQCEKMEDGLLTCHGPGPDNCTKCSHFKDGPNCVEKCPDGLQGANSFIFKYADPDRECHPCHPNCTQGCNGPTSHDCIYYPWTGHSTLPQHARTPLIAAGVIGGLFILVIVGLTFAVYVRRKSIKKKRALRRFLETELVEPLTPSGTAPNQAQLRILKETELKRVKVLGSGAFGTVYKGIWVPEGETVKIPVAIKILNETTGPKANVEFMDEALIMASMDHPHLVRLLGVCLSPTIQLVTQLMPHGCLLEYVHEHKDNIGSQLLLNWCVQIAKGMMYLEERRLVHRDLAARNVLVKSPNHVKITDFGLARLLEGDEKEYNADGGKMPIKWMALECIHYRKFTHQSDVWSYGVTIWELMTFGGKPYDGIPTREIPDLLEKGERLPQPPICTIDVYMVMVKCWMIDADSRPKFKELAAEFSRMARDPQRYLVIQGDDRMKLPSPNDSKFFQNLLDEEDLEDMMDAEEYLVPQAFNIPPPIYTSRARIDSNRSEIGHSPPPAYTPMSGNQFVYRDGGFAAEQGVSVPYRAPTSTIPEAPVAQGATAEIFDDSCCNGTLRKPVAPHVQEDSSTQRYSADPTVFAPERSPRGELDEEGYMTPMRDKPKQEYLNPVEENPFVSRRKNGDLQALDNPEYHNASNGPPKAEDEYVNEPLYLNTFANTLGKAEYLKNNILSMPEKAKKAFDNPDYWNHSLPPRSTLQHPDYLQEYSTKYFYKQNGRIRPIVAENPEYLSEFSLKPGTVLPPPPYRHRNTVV

[12] = target: Cytoplasmic tyrosine-protein kinase BMX (Homo sapiens) (UniProt P51813); experiment: Inhibition of BMX (unknown origin) assessed as residual activity at 1 uM in presence of [33-gamma]-ATP after 60 mins by scintillation counting method relative to control
[13] = target: Casein kinase I isoform delta (Homo sapiens) (UniProt P48730); experiment: Inhibition of CK1 delta (unknown origin) assessed as residual activity at 1 uM in presence of [33-gamma]-ATP after 60 mins by scintillation counting method relative to control
Casein kinase I isoform delta (Homo sapiens), sequence (P48730 whole entry, looked up, the tested form may be a part, canonical isoform): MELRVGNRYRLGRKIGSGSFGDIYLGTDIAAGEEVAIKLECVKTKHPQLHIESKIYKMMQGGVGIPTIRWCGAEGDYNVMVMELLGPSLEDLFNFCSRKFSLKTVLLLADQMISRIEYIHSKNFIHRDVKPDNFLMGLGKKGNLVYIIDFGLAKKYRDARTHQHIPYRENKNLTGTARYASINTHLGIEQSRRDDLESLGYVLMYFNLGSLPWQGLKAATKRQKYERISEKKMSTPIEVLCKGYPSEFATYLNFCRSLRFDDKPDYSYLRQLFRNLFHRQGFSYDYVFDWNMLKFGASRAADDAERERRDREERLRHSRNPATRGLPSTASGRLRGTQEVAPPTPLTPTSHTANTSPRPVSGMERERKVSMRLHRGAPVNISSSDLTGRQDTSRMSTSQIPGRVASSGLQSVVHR

[14] = target: Mitogen-activated protein kinase 9 (Homo sapiens) (UniProt P45984); experiment: Inhibition of recombinant full-length human JNK2 (M1 to Y424 residues) expressed in Escherichia coli assessed as residual activity at 1 uM in presence of [33-gamma]-ATP after 60 mins by scintillation counting method relative to control
Mitogen-activated protein kinase 9 (Homo sapiens), sequence (P45984 whole entry, looked up, the tested form may be a part): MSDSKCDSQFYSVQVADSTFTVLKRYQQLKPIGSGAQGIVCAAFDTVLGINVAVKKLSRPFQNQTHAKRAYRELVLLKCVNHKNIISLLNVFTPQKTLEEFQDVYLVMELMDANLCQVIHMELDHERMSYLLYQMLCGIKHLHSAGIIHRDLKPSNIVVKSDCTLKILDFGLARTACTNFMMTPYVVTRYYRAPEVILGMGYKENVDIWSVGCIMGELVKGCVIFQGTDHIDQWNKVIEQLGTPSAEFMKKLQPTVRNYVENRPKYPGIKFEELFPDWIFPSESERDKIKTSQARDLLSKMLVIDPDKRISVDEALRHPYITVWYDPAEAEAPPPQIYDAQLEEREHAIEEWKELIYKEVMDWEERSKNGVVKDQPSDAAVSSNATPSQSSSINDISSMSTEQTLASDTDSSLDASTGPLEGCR

[15] = target: Mitogen-activated protein kinase 10 (Homo sapiens) (UniProt P53779); experiment: Inhibition of recombinant full-length human JNK3 (M1 to R426 residues) expressed in Escherichia coli assessed as residual activity at 1 uM in presence of [33-gamma]-ATP after 60 mins by scintillation counting method relative to control
[16] = target: Mitogen-activated protein kinase kinase kinase kinase 5 (Homo sapiens) (UniProt Q9Y4K4); experiment: Inhibition of MAP4K5 (unknown origin) assessed as residual activity at 1 uM in presence of [33-gamma]-ATP after 60 mins by scintillation counting method relative to control
Mitogen-activated protein kinase kinase kinase kinase 5 (Homo sapiens), sequence (Q9Y4K4 whole entry, looked up, the tested form may be a part): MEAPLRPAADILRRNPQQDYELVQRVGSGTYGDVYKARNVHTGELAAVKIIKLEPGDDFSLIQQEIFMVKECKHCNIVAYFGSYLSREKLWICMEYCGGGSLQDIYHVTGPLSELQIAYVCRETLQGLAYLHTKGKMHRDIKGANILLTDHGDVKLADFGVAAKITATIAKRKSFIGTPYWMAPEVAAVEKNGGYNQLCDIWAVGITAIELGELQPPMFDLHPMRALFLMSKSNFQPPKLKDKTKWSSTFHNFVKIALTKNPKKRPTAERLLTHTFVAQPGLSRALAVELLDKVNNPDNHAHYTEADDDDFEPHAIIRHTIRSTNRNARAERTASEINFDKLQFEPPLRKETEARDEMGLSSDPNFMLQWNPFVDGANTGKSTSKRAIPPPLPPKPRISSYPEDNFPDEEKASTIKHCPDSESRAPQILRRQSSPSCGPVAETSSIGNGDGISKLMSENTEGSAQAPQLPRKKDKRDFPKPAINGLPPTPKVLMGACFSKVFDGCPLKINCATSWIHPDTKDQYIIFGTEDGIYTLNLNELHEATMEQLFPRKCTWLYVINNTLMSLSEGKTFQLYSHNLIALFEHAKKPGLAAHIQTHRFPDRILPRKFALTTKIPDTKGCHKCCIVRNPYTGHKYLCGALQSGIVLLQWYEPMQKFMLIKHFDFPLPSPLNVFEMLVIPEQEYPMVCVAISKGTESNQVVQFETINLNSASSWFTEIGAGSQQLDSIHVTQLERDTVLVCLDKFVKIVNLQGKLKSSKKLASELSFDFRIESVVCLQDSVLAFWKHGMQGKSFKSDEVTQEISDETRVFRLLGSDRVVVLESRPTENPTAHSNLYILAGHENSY

[17] = target: Misshapen-like kinase 1 (Homo sapiens) (UniProt Q8N4C8); experiment: Inhibition of recombinant human N-terminally GST-HIS6 tagged MINK1 (M1 to E320 residues) harboring 3C-cleavage site expressed in Baculovirus infected Sf9 cells assessed as residual activity at 1 uM in presence of [33-gamma]-ATP after 60 mins by scintillation counting method relative to control
Misshapen-like kinase 1 (Homo sapiens), sequence (Q8N4C8 whole entry, looked up, the tested form may be a part): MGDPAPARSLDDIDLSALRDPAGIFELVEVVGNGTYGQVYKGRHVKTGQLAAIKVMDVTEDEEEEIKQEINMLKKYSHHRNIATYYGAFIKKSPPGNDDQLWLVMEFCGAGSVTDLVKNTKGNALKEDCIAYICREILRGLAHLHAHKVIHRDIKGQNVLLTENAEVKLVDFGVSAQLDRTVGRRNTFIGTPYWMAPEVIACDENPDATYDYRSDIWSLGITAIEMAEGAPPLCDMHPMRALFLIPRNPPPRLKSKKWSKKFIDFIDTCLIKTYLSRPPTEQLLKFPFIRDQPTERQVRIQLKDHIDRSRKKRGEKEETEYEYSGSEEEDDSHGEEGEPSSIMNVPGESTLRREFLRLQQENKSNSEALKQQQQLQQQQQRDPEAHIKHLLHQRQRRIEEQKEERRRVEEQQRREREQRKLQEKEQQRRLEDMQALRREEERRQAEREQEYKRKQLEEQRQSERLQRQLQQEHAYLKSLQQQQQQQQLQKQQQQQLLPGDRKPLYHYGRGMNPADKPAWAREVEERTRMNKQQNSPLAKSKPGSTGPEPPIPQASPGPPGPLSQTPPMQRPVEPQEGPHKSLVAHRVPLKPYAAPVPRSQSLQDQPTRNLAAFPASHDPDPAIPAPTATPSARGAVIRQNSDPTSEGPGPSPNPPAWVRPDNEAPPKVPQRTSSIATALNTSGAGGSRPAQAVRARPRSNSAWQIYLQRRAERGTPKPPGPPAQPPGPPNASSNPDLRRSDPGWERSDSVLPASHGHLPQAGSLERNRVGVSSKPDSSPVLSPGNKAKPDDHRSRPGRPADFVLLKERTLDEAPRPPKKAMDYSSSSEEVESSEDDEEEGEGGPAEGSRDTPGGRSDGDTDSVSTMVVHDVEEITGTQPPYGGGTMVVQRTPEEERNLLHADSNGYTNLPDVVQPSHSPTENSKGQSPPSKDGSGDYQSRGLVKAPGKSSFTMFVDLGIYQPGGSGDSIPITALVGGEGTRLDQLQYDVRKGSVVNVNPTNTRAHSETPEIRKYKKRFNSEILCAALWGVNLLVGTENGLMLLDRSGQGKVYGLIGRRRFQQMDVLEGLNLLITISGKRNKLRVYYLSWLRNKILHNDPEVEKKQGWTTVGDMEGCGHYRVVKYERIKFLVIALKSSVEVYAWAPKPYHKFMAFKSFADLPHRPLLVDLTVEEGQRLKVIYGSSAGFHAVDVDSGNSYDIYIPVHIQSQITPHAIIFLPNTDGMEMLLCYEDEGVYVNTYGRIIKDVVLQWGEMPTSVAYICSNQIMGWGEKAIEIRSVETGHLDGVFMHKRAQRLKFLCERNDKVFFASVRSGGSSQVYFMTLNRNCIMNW

[18] = target: Tyrosine-protein kinase Tec (Homo sapiens) (UniProt P42680); experiment: Inhibition of TEC (unknown origin) assessed as residual activity at 1 uM in presence of [33-gamma]-ATP after 60 mins by scintillation counting method relative to control
Tyrosine-protein kinase Tec (Homo sapiens), sequence (P42680 whole entry, the tested form may be a part): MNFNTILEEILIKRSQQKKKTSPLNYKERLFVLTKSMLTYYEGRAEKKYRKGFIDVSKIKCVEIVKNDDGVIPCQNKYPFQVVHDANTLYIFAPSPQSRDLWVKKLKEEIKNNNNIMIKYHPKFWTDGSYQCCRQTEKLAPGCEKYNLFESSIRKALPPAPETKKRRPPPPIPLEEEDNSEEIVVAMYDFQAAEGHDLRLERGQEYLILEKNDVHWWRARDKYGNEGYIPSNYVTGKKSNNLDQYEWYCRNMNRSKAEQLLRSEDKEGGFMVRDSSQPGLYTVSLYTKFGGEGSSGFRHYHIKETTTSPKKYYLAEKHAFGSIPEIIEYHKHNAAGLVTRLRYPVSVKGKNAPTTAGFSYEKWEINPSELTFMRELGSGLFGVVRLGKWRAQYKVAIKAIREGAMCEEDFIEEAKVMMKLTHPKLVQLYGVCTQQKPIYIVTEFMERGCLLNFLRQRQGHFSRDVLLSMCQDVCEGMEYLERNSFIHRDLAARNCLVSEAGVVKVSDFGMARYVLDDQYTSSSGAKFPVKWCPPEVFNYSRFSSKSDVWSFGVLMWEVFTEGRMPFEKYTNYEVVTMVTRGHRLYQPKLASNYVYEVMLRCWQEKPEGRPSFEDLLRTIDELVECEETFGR

[19] = target: Mitogen-activated protein kinase 14 (Homo sapiens, UniProt Q16539); experiment: Inhibition of recombinant full-length human p38alpha MAPK (M1 to S360 residues) expressed in Escherichia coli at 1 uM in presence of [33-gamma]-ATP after 60 mins by scintillation counting method
[20] = target: T1, Epidermal growth factor receptor; experiment: Ratio of Kd for wild-type human EGFR (669 to 1011 residues) after 1 hr to Kd for wild-type human EGFR (669 to 1011 residues) after 6 hrs; format: ADME
How it was run: (§2)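 Kd from competition with an immobilized active-site-directed ligand […]. Ratio compares 1 h compound–kinase equilibration against an arm with 6 h overall equilibration.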

[21] = test system: Epidermal growth factor receptor (Homo sapiens), P00533 [L858R,T790M]; experiment: Ratio of Kd for human EGFR L858R/T790M double mutant (669 to 1011 residues) after 1 hr to Kd for EGFR L858R/T790M double mutant (669 to 1011 residues) after 6 hrs; how it was run: as §2

C=CC(=O)Nc1cccc(-c2c[nH]c3nccc(-c4[nH]c(CCCO)nc4-c4ccc(F)cc4)c23)c1
IC50 [1]: < 0.3 nM | remaining at 4 h, 100 µM [2]: 87% | Kd [3]: 0.93 nM | Kd [4]: 14 nM | Activity (Homo sapiens [5]): 3% | Activity (Homo sapiens [6]): 6% | Activity (Homo sapiens [7]): 6% | Activity [8]: 37% | Activity [9]: 3% | Activity [10]: 17% | Activity [11]: 4% | Activity [12]: 17% | Activity [13]: 47% | Activity [14]: 37% | Activity [15]: 34% | Activity [16]: 2% | Activity [17]: 5% | Activity [18]: 33% | inhibition [19]: Active | Ratio [20]: 3 to 5 | Ratio [21]: 3 to 5

— ChEMBL document CHEMBL4049460, “Trisubstituted Imidazoles with a Rigidized Hinge Binding Motif Act As Single Digit nM Inhibitors of Clinically Relevant EGFR L858R/T790M and L858R/T790M/C797S Mutants: An Example of Target Hopping” (J Med Chem, 2017)
